From PubChem
Rows were chosen to be rich in hits. Some 2.5% of all compounds tested hit in one or more screens of this group.
NR1D1 modulator: modulators of Rev-erb alpha DNA binding, primary screen, biochemical, FITC-DNA, fluorescence polarization, uHTS; AID 1259318, 2017; Rev-erbα–FITC-DNA binding, 90 min; activity, % at 10 µM; hit rate 0.79% among 370,000; Nuclear receptor subfamily 1 group D member 1 (Homo sapiens), P20393;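 active = activity above about 14%, limit read from the data; passing the limit was not always enough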;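 also: 0% = DMSO wells with 35 nM protein and 100% = DMSO wells with 750 nM protein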
MC4R ag barr: MC4R agonists recruiting beta-arrestin, primary screen, cell-based, luminescence, agonist arm of biased-ligand search | Melanocortin receptor 4 (Homo sapiens), P32245 | U2OS MC4R beta-arrestin complementation; percent of melanotan II response, DMSO zero | activation, % at 8.9 µM | hit rate 0.98% among 360,000;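 active = activation above a per-plate cutoff, the mean activation of sample wells on that plate plus 3 SD, cut at about 8% in these data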
Target sequence (P32245 whole entry, looked up): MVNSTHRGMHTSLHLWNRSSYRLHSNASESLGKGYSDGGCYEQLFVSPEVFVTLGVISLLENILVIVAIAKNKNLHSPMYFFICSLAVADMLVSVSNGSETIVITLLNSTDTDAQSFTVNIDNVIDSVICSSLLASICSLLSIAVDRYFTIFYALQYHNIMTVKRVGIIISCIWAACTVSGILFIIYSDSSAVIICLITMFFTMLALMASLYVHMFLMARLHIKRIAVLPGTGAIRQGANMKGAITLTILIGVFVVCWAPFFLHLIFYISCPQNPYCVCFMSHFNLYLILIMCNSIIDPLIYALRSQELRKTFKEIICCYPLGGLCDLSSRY
PG9 Ab binder: binders of HIV-1 gp120 antibody PG9, primary screen, biochemical, TR-FRET; TR-FRET gp120-PG9 antibody binding; inhibition, % at 6.7 µM; AID 624416, 2012; hit rate 0.43% among 360,000; HIV-1 gp120 / PG9 antibody interaction; in the data active = inhibition above about 8.5%
NTR1 ag: agonists of human NTR1, primary screen, imaging, U2OS cells, beta-arrestin-GFP, high content; Neurotensin receptor type 1 (Homo sapiens), P30989; NTR1-U2OS beta-arrestin-GFP spot imaging, agonist mode; activation, % at 20 µM; hit rate 0.17% among 330,000; AID 493036, 2011;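 active = activation at or above 40% of the spot to cytoplasm intensity ratio, with at least 20 cells analyzed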;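 also: 0% = DMSO without peptide and 100% = 100 nM NTR1 peptide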
MC4R antag cAMP: MC4R antagonists of cAMP signaling, primary screen, cell-based, TR-FRET, antagonist arm of biased-ligand search. Melanocortin receptor 4 (Homo sapiens), P32245. MC4R-expressing cells, MTII-stimulated cAMP, LANCE TR-FRET. inhibition, % at 6.5 µM. hit rate 0.48% among 360,000;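 active = inhibition above its plate's cutoff, the mean of tested wells on that plate plus 3 SD, cut at about 29% in these data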;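 also: 0% = Melanotan II alone and 100% = Melanotan II plus saturating MCL0020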
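Test system: U2OS cells stably expressing human melanocortin 4 receptor (MC4R); also added: Melanotan II challenge; compound: 6.5 µM single dose; timing: 30-min compound preincubation, 1-h Melanotan II challenge, 1-h detection, room temperature; signal: Eu-cAMP/anti-cAMP TR-FRET, emission 671 nm; repeats: one well per compound, no replicates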
Rev-erbA confirm: modulators of Rev-erb alpha DNA binding, confirmation, biochemical, FITC-DNA, fluorescence polarization, single point; 90 min; hit rate 61% among 3,000; shares compounds with NR1D1 modulator; AID 1259319, 2017; activation, % at 25 µM;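 active = activation at or above a set limit, or at least 3 SD above the negative control mean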;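 also: 0% = 35 nM protein with DMSO and 100% = 750 nM protein high control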
RORg counter: modulation of RORgamma DNA binding, dose response, counter-screen for Rev-erb alpha modulator project, biochemical, fluorescence polarization, FITC-DNA; shares compounds with NR1D1 modulator; purified RORgamma protein-FITC-DNA binding; IC50, µM; hit rate 8% among 910; AID 1259320, 2017;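 active = Compounds whose fitted half-maximal concentration for disrupting protein-DNA binding is below 10 micromolar; the record names Rev-erb in its text, so the target is in doubt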
An asterisk follows results filed as active; i = inactive; · = not tested or not shown.

SMILES	NR1D1 modulator	MC4R ag barr	PG9 Ab binder	NTR1 ag	MC4R antag cAMP	Rev-erbA confirm	others
COc1ccccc1-c1ccc2c(c1)C(C)(Cc1ccc(F)c(Cl)c1)C(=O)N2 (stereo not drawn)	12.1	-0.7	1.2	·	-5.1	·
Cc1ccc(C2(C(F)(F)F)NC(=O)N3C(=C2C#N)Nc2ccccc23)cc1 (stereo not drawn)	33.5*	-1.7	0.0	1.8	-22.0	32.3*	RORg counter=i
COC(=O)c1cccc(Cn2ccc3ccc(-c4ccc5ccn(Cc6cccc(C(=O)OC)c6)c5c4)cc32)c1	51.1*	·	·	·	·	0.7
O=C(c1ccccc1)n1ccc2ccc(-c3ccc4ccn(Cc5ccccc5)c4c3)cc21	12.3	·	·	·	·	·
CCCCn1c(SC(C)C(=O)NCC2CCCO2)nc2cc(C(=O)OC)ccc2c1=O (stereo not drawn)	39.8*	-2.5	-0.5	3.2	4.7	31.6*	RORg counter=>40
COC(=O)Cc1nnn2c1[C@H](C)[C@@H](OC)c1ccc(C(F)(F)F)cc1-2	-3.5	·	-0.2	·	·	·
CN(C)c1ccc(/C=C(\C#N)C(=O)Nc2nc3c(s2)CCN(Cc2ccccc2)C3)cc1	27.9*	-2.9	-0.8	-0.1	9.3	21.9*
COc1ccc(/C=N/Nc2nc(C)cc(-c3ccccc3)n2)cc1OC	7.0	-1.3	-2.2	2.2	6.4	·
O=C(Nc1ccccc1N1CCCC1)c1cc(S(=O)(=O)N2CCOCC2)ccc1Cl	2.2	-0.3	-1.9	-0.2	0.4	·
COc1ccc(-n2nc3ccc(NS(C)(=O)=O)cc3n2)cc1Cl	22.9*	3.3	4.5	1.7	6.7	17.9*
CC(=O)Oc1ccc2oc(/C=C/N(C)C)c([N+](=O)[O-])c2c1	25.1*	-3.0	-9.3	0.3	-26.6	43.2*	RORg counter=>40
O=C1CCCc2nc(N3CCN(c4ccccc4)CC3)ncc21	24.2*	-0.4	-0.5	-1.9	-0.2	18.0*
CCN(CC)CCN(C(=O)CCS(=O)(=O)c1ccccc1)c1nc2cc(C)cc(C)c2s1	1.6	1.8	-0.9	-0.8	8.7	·
COc1ccc2nc(C(F)(F)C(F)(F)F)c(C#N)c(N)c2c1	45.8*	3.5	-2.4	10.5	-8.7	28.3*
COc1ccc(C(=O)OCC(=O)c2ccc(C3CCCCC3)cc2)cc1	5.0	-1.4	-3.0	3.1	-2.0	·
Cc1noc(C)c1S(=O)(=O)N(C)C[C@@H]1OCc2cnnn2CCCC(=O)N([C@@H](C)CO)C[C@@H]1C	7.8	·	-3.2	·	·	·
Cc1cc(C)cc(Nc2nc3c(S(=O)(=O)c4ccccc4)nnn3c3ccccc23)c1	52.3*	-0.9	-1.1	·	6.5	1.6
COC(=O)CCC[C@H](C)[C@@H](NS(=O)(=O)c1ccc(C)cc1)C(C)(C)C	-2.0	·	0.9	·	·	·
CCCCCC[C@H](CC)CN(C(=O)Oc1ccccc1)c1ccccc1	-1.4	·	·	·	·	·
C=CCN=C1NC(c2ccc(C(F)(F)F)cc2)C(C(=O)OC)=C(C)N1C (stereo not drawn)	-2.3	·	-0.2	·	·	·
COc1cc(OC)cc(C(=O)OCc2cc3ccccc3[nH]c2=O)c1	56.9*	2.4	3.0	-1.4	16.9	50.3*	RORg counter=>40
CCCn1c(SCC(=O)NCc2ccc(OC)cc2)n[nH]c1=O	-8.3	1.4	1.3	-0.2	2.9	·
O=C1c2cccc3c(N4CCCCC4)ccc(c23)C(=O)N1CCO	47.0*	-1.3	-4.4	-2.3	-29.7	33.3*	RORg counter=>40
CCOC(=O)c1sc(NC(=O)c2ccc(Cl)s2)cc1C	15.6*	-0.2	0.5	-1.1	-1.3	11.5*
O=C(N=c1ccn(-c2nc3ccccc3nc2NS(=O)(=O)c2ccccc2)cc1)c1cccs1	174.2*	2.1	1.8	0.0	-5.4	144.8*	RORg counter=>40
SMILES	NR1D1 modulator	MC4R ag barr	PG9 Ab binder	NTR1 ag	MC4R antag cAMP	Rev-erbA confirm	others
COc1ccc(C(=O)CSc2nnc(-c3cccs3)o2)cc1OC	14.2	·	·	·	·	·
Nc1[nH]c(C(=O)c2ccccc2)c(-c2ccc(F)cc2)c1C(=O)c1c[nH]c2ccccc12	5.0	·	0.6	·	·	·
CCCCNC(=O)C1(C)CCCCN1Cc1ccc2ccccc2c1 (stereo not drawn)	1.7	1.7	-0.3	·	9.8	·
COc1ccc(C(=O)NNC(=O)C(Cc2ccc(O)cc2)NC(=O)c2ccccc2NC(=O)c2ccc(OC)cc2)cc1 (stereo not drawn)	44.9*	1.7	-0.6	0.1	8.1	35.9*	RORg counter=>40
O=C(Nc1ccc(Nc2ccccc2)cc1)c1ccc(Cl)c([N+](=O)[O-])c1	-0.4	-0.5	2.4	38.1	9.9	·
O=C(NCc1ccco1)/C(=C/c1ccc(C(F)(F)F)cc1)c1nc2ccccc2[nH]1	1.2	2.5	0.6	-1.0	17.7	·
O=C(O)c1ccc(Sc2nnc(-c3cccc(Br)c3)o2)c([N+](=O)[O-])c1	-1.7	-2.2	-2.0	12.7	-11.3	·
CCOc1ccccc1NC(=O)c1cc2c(C)nn(-c3ccccc3)c2s1	-1.8	·	·	·	·	·
CCN(CC)c1ccc2cc(S(=O)(=O)c3ccc(Cl)cc3)c(=O)oc2c1	17.4*	-0.1	-0.1	-0.7	8.5	18.5*
CCOc1ccc(-c2csc(NC(=O)c3cccc(N4C(=O)CCC4=O)c3)n2)cc1	24.2*	1.2	1.2	9.9	13.7	14.3*
CNc1c2cccc(C)c2nc2c(C(=O)NCCN(C)C)cccc12	14.8*	-0.8	-2.1	·	-4.4	8.0
COC(=O)c1sc(NC(=S)NC(=O)c2ccccc2F)nc1C	43.2*	-1.7	2.5	-0.1	-1.8	-0.4
COc1ccc(NC(=O)CSc2nc3ccccc3c(=O)n2CCNC(C)=O)cc1	-1.5	2.9	2.1	1.8	3.0	·
C#CCOCCOCCOCCNc1nc(N2CCOCC2)nc(N2CCN(C(=O)[C@H](CCC(=O)O)n3cc(C(N)CC(C)C)nn3)CC2)n1 (stereo partly drawn)	-2.4	·	·	·	·	·
Fc1cnc(N2CCc3ccccc32)nc1N1CCc2ccccc21	56.8*	-2.1	0.1	-2.0	-5.2	137.0*	RORg counter=>40
COc1ccc(/C=N/NC(=O)c2ccncc2)cc1OC	1.5	-1.3	0.9	1.1	-3.4	·
COCCNC(=O)C(c1cccnc1)N(Cc1ccccc1)C(=O)Cn1nnc2ccccc21 (stereo not drawn)	-1.8	-1.3	0.2	1.9	10.8	·
